Assays:
mDAGL-α = biological target: T1, mDAGL-α (Mus musculus, UniProt Q6WQJ1); experiment: Standard PNP-butyrate surrogate substrate assay; assay type: biochemical
T1 sequence (Q6WQJ1 1-1044): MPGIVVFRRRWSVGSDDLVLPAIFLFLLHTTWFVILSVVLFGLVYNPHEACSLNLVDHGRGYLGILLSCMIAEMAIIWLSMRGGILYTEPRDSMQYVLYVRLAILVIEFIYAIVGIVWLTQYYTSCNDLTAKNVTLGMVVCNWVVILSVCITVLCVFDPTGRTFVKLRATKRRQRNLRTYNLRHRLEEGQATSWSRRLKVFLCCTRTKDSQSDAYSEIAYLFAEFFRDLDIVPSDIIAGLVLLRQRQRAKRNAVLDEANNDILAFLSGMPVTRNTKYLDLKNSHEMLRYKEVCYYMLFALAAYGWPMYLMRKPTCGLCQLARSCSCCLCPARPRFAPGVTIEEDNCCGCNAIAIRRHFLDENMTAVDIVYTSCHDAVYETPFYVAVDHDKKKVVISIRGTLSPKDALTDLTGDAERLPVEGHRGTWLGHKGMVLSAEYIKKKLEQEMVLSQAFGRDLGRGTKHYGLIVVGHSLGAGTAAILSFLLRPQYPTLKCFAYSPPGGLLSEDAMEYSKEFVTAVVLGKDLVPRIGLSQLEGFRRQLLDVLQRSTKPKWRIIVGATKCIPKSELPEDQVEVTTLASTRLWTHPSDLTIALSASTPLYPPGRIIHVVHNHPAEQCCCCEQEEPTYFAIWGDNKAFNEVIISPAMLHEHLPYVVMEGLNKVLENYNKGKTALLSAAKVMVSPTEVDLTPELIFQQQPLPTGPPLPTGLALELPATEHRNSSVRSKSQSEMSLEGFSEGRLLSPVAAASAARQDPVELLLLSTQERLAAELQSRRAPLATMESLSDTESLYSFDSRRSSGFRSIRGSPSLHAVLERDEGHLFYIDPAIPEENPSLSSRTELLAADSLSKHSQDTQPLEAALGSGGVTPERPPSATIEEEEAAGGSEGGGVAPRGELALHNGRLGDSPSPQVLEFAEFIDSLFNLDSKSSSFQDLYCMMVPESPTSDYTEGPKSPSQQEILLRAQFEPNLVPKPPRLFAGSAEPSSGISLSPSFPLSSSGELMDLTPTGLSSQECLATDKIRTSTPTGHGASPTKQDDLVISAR
How it was run: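 Membrane fraction of HEK293T cells transiently transfected with mDAGL-α, 0.05 μg/μL final, in 50 mM Hepes pH 7.2. Inhibitor in DMSO preincubated 20 min, then PNP-butyrate added (0.3 mM final; 5% DMSO final). OD 420 nm read after 30 min at 20 °C. Data corrected for 10 μM THL background and normalized to DMSO control. N = 2, n = 2; plates kept if Z′ > 0.6.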

DAGL-α = biological target: T2, DAGL-α (Mus musculus, UniProt Q6WQJ1); assay type: biochemical; settings: ratio of kinact versus KT109 and DH376
T2 sequence (Q6WQJ1 1-1044): T1 sequence (Q6WQJ1 1-1044)

| potency in the standard surrogate substrate assay (in words) (mDAGL-α) | inactivation rate (kinact) times higher than for KT109 and DH376 (DAGL-α) | SMILES |
| --- | --- | --- |
| low nanomolar | 2–3 times | O=C(N1CCCC[C@@H]1Cc1ccccc1)n1ncc(C(O)(c2ccc(F)cc2)c2ccc(F)cc2)n1 [Compound 1, (R)-(2-Benzylpiperidin-1-yl)(4-(bis(4-fluorophenyl)(hydroxy)methyl)-2H-1,2,3-triazol-2-yl)methanone] |
| low nanomolar | 2–3 times | O=C(N1CCCC[C@@H]1Cc1ccccc1)n1cc(C(O)(c2ccc(F)cc2)c2ccc(F)cc2)nn1 [Compound 2, (R)-(2-Benzylpiperidin-1-yl)(4-(bis(4-fluorophenyl)(hydroxy)methyl)-1H-1,2,3-triazol-1-yl)methanone] |

From PMC6745892 (Journal of Medicinal Chemistry, 2019)
